# Measurements from PubChem BioAssay.
# The source made the active and inactive calls.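 The calls were made as follows, unless noted: active = fluorescence slope after compound addition differing from the mean of all screened samples at 99.7% confidence, in either direction; inactive = the rest.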
# Target: Alpha-2C adrenergic receptor (Homo sapiens) (UniProt P18825)
# Assay: compounds altering alpha2C-coupled GIRK flux – cell-based, HEK293 alpha2C/GIRK1/2, thallium flux, primary screen (AID 624);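 also: slope of fluorescence ratio to pre-addition baseline per second over 15 to 24 s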
# Conditions: thallium flux BTC fluorescence, at 10 µM, actives lie on both sides
# Alpha-2C adrenergic receptor (Homo sapiens), sequence (P18825 whole entry, looked up): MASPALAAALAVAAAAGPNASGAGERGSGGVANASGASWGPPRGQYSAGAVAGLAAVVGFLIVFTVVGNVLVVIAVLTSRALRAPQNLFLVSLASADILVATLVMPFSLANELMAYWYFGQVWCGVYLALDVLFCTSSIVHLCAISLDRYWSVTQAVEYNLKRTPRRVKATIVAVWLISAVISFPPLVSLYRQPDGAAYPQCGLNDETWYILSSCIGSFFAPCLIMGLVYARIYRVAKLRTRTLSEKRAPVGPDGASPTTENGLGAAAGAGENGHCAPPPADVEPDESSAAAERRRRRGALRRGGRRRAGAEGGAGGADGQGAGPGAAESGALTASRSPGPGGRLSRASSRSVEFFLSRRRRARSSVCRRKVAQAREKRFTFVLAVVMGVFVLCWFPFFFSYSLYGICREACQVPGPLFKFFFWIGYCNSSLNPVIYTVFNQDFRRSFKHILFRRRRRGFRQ
row,Compound,slope
1,Cc1ccccc1N1C(=O)C2ON(c3ccccc3)C(c3ccncc3)C2C1=O (centres undefined),0.00538 (inactive)
2,CCN(CC)CCCN1C(=O)C(=O)/C(=C(/O)c2ccc(Cl)cc2)C1c1ccccn1 (centres undefined),0.00491 (inactive)
3,CN/C(=C/[N+](=O)[O-])NCCSCc1ccc(CN(C)C)o1,0.00584 (inactive)
4,Clc1ccccc1CN1CCc2sccc2C1,0.00442 (inactive)
5,COc1ccc(C2C=C(c3ccc(Cl)cc3)Nc3nc(NC(C)=O)nn32)cc1 (centres undefined),0.00461 (inactive)
6,N#Cc1nc(-c2ccccc2Cl)oc1N1CCCCC1,0.00507 (inactive)
7,CC1=CC(c2ccccc2)n2nc(N3C(=O)C4CC=CCC4C3=O)nc2N1 (centres undefined),0.00753 (inactive)
8,CC(C)Cn1nc(NC(=O)C(C)(C)C)c2cc3ccccc3nc21,0.00396 (inactive)
9,CNCCCN1c2ccccc2CCc2ccccc21,0.00468 (inactive)
10,COc1ccc(CNC(=O)[C@H](C)NC(=O)C2CCN(S(=O)(=O)c3ccc(C)cc3)CC2)cc1,0.00578 (inactive)
11,CCOc1ccc(/C(O)=C2/C(=O)C(=O)N(c3nc(C)c(C)s3)C2c2ccco2)cc1 (centres undefined),0.00508 (inactive)
12,N#C/C(=N\O)c1nc(-c2ccccc2)cs1,0.00629 (inactive)
13,CC(C)(C)c1ccc(C(O)CCCN2CCC(C(O)(c3ccccc3)c3ccccc3)CC2)cc1 (centres undefined),0.00381 (inactive)
14,CCc1cc(=O)oc2c(CN3CCCC3)c(O)c(Cl)cc12,0.0046 (inactive)
15,COc1cccc(-c2nc(NC(C)(C)C)c3ccccc3n2)c1O,0.00293 (inactive)
16,CCOC(=O)C1=C(C)NC(C)=C(C(=O)OC)C1c1cccc(Cl)c1Cl (centres undefined),0.00394 (inactive)
17,CC1(C)CC(NC(=O)C23CCC(C)(/C(=N/O)C2)C3(C)C)CC(C)(C)N1 (centres undefined),0.00577 (inactive)
18,O=C1C(CCS(=O)c2ccccc2)C(=O)N(c2ccccc2)N1c1ccccc1 (centres undefined),0.00501 (inactive)
19,COc1ccc(C(=O)Nc2nc(N)n(-c3ccccc3)n2)cc1OC,0.00543 (inactive)
20,COC(=O)C1=C(C)N=C2SC(C)C(=O)N2C1/C=C/c1ccccc1OC (centres undefined),0.00673 (inactive)

row,Compound,slope
1,CN1CCN(Cc2c(O)ccc3c(-c4ccccc4)cc(=O)oc23)CC1,0.00684 (inactive)
2,Cc1ccc(N2C(=O)C3ON(c4ccccc4)C(c4ccncc4)C3C2=O)c(C)c1 (centres undefined),0.00457 (inactive)
3,COc1ccccc1-c1cc(-c2cc(Cl)ccc2O)n[nH]1,0.0086 (inactive)
4,Cc1ccc(N(Cc2cc3ccccc3[nH]c2=O)C(=O)c2ccco2)c(C)c1,0.00671 (inactive)
5,c1ccc(-c2nc(NCC3CCCO3)c3ccccc3n2)nc1 (centres undefined),0.00509 (inactive)
6,CCCOC(=O)C1[C@H]2C(=O)N(Cc3ccco3)C[C@]23C=C[C@H]1O3 (some centres undefined),0.00455 (inactive)
7,Oc1ccc(Br)cc1-c1cc(-c2ccccc2F)[nH]n1,0.00987 (inactive)
8,CCOC(=O)c1cc2c(=O)n3ccccc3nc2n(Cc2ccccc2Cl)c1=N,0.00529 (inactive)
9,Cc1c(C)c2cc(Cl)c(O)c(CN3CCN(C)CC3)c2oc1=O,0.00398 (inactive)
10,Oc1ccccc1-c1nc(NCc2ccco2)c2ccccc2n1,0.00698 (inactive)
11,Cc1ccc2cc(CN(C(=O)c3ccco3)c3ccccc3C)c(=O)[nH]c2c1,0.00844 (inactive)
12,Cc1noc(NS(=O)(=O)c2ccc(N)cc2)c1C,0.00419 (inactive)
13,CCn1nc(C(=O)O)c(=O)c2cc3c(cc21)OCO3,0.00573 (inactive)
14,O=C(O)CCCCCN1C(=O)CCC1=O,0.0074 (inactive)
15,CC(C)Oc1ccc2c(=O)c(-c3ccccc3)coc2c1,0.00497 (inactive)
16,COc1ccc(NCc2cc3ccccc3[nH]c2=O)cc1,0.00788 (inactive)
17,CC(=O)Nc1n[nH]c(S(=O)(=O)Cc2ccc(Cl)cc2Cl)n1,0.00491 (inactive)
18,Cc1oncc1C(=O)Nc1ccc(C(F)(F)F)cc1,0.00635 (inactive)
19,O=C1C2ON(c3ccccc3)C(c3ccncc3)C2C(=O)N1c1ccccc1 (centres undefined),0.00494 (inactive)

# System: not listed separately
# Assay: inhibitors of larval lipid processing in zebrafish, primary screen, whole organism, PED6 fluorescence, gall bladder and intestine (AID 686;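 active = a full or partial loss of lipid-probe fluorescence in the fish gall bladder, intestine or both, judged by eye; inactive = no fluorescence loss, or compound toxic to the fish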;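 also: larvae 5 to 7 days old with five fish per well; signal comes from phospholipase A2 cleavage of quenched PED6 carried via bile; overnight exposure to compound and PED6 before scoring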)
# Conditions: Zebrafish larvae PED6 lipid processing, fluorescence scoring; screened at 20 µM (by protocol)
# Procedure, shortened: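 Test system – live zebrafish larvae aged 5-7 days, whole organism · Buffer or medium – E3 fish medium · Reagent – quenched phospholipase substrate PED6, 100 nM final, ingested by larvae · Doses – 20 µM single dose · Incubation – overnight compound and PED6 incubation · Technique – visual fluorescence microscopy scoring of gall bladder, gut · Read-out basis – visual per-well fluorescence inhibition score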
row,Compound,outcome
1,CN/C(=C/[N+](=O)[O-])NCCSCc1ccc(CN(C)C)o1,inactive
2,Clc1ccccc1CN1CCc2sccc2C1,inactive
3,CNCCCN1c2ccccc2CCc2ccccc21,inactive
4,CC(C)(C)c1ccc(C(O)CCCN2CCC(C(O)(c3ccccc3)c3ccccc3)CC2)cc1 (centres undefined),inactive
5,CCOC(=O)C1=C(C)NC(C)=C(C(=O)OC)C1c1cccc(Cl)c1Cl (centres undefined),inactive
6,O=C1C(CCS(=O)c2ccccc2)C(=O)N(c2ccccc2)N1c1ccccc1 (centres undefined),inactive
7,Cc1noc(NS(=O)(=O)c2ccc(N)cc2)c1C,inactive
8,CCn1nc(C(=O)O)c(=O)c2cc3c(cc21)OCO3,inactive
9,CC(C)Oc1ccc2c(=O)c(-c3ccccc3)coc2c1,inactive
10,Cc1oncc1C(=O)Nc1ccc(C(F)(F)F)cc1,inactive
